Data set [1] relates to ubiquitylated proteins in T. cruzi epimastigotes. The experiment in a line: Accumulation of ubiquitylated proteins in T. cruzi epimastigotes. Particulars: Trypanosoma cruzi, read-out: ubiquitylation EC50, T. cruzi epimastigotes. The format is cell-based. In outline: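 T. cruzi epimastigotes were seeded at 1 × 10^7 cells/well in LIT medium and exposed to DMSO (0.2%) or a range of test compound concentrations for 2–12 h at 27 °C. Cells were pelleted, washed twice in PBS, and lysed for 20 min on ice in Tris pH 7.4/NaCl/1% CHAPS buffer with protease inhibitors and N-ethylmaleimide. Lysates were cleared at 21,000 g, 30 min, 4 °C.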

The test system of another data set is T. cruzi epimastigotes. The experiment in a line: microbe, parasite or virus in culture. The data set is classed as cell-based, Trypanosoma cruzi. The settings on record: for inhibition of T. cruzi epimastigote proliferation, potency: wild type epimastigotes.
The target of data set [2] is T1, PSMB4^I29M T. cruzi proteasome (Trypanosoma cruzi, UniProt Q4CU77+Q4D8U7, I29M).
T1 sequence (Q4CU77 1-206 I29M): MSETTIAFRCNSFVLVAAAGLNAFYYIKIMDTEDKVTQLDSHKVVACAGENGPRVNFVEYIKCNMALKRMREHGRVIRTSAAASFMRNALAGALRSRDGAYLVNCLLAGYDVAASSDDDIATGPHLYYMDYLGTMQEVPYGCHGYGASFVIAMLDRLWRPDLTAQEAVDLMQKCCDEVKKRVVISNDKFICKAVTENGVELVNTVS
T1 sequence (Q4D8U7 111-311): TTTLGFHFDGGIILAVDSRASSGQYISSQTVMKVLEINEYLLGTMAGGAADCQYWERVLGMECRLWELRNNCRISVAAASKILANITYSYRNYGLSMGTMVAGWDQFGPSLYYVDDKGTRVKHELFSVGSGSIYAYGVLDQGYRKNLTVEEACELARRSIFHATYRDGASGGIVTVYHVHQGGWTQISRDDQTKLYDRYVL
Kind of data set: Proteasome proteolytic activities, PSMB4^I29M T. cruzi proteasome. The data set is classed as biochemical. Particulars: mean ± s.e.m., n=3.

The next data set has as its system T. brucei (GVR35-VSL2). Kind of data set: Mouse model of stage II HAT. The format is in vivo, Trypanosoma brucei. The settings on record: single ip dose 40 mg/kg.

Peptide text beside a SMILES is read from it. * marks the point of attachment. Cbz = O=C(OCc1ccccc1)*

Regarding `CC(C)C[C@H](NC(=O)[C@H](Cc1ccccc1)NC(=O)c1cnccn1)B(O)O` [bortezomib], the EC50 in data set [1] was found to be 0.062 µM; with T. cruzi epimastigotes (Trypanosoma cruzi, read-out: growth inhibition EC50 on T. cruzi epimastigotes) it was 0.16 µM. Besides, the “inhibition of T. cruzi epimastigote proliferation, potency” value in the data set on T. cruzi epimastigotes is “sub-micromolar potency”. In addition, the IC50 was 0.54 ± 0.012 µM in data set [2] (IC50 caspase, caspase-like activity); 0.26 ± 0.04 µM in data set [2] (IC50 chymotrypsin, chymotrypsin-like activity); 1.6 ± 0.058 µM in data set [2] (IC50 trypsin, trypsin-like activity).

Take `CC(=O)NCC(=O)O.CC(=O)NCC(=O)O.N=C(N)c1ccc(N=NNc2ccc(C(=N)N)cc2)cc1` [diminazene aceturate]: the “parasite clearance / recrudescence” value in the data set with T. brucei (GVR35-VSL2) is listed as “did not prevent parasite recrudescence 21 days later”. In addition, the “parasites in the brain” value in the data set with T. brucei (GVR35-VSL2) (ex vivo brain imaging) is listed as “parasites were clearly detected in the brains”.

`CC(C)C[C@@H](C=O)NC(=O)[C@H](CC(C)C)NC(=O)[C@H](CC(C)C)NC(=O)OCc1ccccc1` [MG132] (Cbz-Leu-Leu-Leu-aldehyde): in the data set on T. cruzi epimastigotes, the “inhibition of T. cruzi epimastigote proliferation, potency” value is recorded as “sub-micromolar potency”.
